Target: T1, Sodium- and chloride-dependent betaine transporter (Mus musculus, UniProt P31651)
T1 sequence (P31651 whole entry): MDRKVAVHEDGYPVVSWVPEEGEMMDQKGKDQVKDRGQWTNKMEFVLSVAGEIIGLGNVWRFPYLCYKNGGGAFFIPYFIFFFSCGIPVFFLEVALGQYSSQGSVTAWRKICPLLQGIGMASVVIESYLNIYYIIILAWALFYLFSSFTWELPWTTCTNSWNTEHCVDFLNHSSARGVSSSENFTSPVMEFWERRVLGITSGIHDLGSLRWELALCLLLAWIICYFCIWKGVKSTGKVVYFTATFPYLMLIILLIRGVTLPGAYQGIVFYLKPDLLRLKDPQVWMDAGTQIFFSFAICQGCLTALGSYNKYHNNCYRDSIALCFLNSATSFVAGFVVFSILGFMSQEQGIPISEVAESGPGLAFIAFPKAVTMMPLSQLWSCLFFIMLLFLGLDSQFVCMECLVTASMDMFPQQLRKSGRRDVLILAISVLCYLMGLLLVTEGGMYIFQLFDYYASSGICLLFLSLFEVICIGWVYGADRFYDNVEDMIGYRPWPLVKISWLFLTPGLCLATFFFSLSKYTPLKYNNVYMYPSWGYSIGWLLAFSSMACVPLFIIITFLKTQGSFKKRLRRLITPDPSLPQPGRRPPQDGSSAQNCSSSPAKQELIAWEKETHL
Assay: Inhibition of mouse BGT1 expressed in HEK293 cells assessed as reduction in [3H]GABA uptake after 3 mins by scintillation counting method
Method in brief: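 HEK293 lines stably expressing a single mouse GAT subtype, kept under blasticidin-S (5 µg/mL) selection. Cells were assayed about 24 h after plating with 30 nM [3H]GABA plus varying compound concentrations for 3 min at 37 °C in HBSS buffered with 20 mM HEPES (1 mM CaCl2, 1 mM MgCl2, pH 7.4). Cells were washed ice-cold and radioactivity counted. IC50 came from sigmoidal variable-slope fits.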

An IC50 of 126 µM was found for `O=C(NC1CCN(Cc2cccc(OC(F)(F)F)c2)CC1)c1ccc(Cl)cc1Cl` in this work.

From BindingDB's records for doi:10.1021/acs.jmedchem.7b00924 (University of Copenhagen, 2017)
